Screening results as filed in PubChem.
This is a sample that favours compounds with a hit; in the whole collection about 2.7% have one here.
PREPL inhibitor: human PREPL enzyme inhibition; recombinant PREPL, fluorescence polarization activity-based probe; inhibition, % at 5.96 µM; actives 0.68% (n = 320,000); in the data active = inhibition above about 43%;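 note: 0% = enzyme with DMSO and 100% = wells lacking enzyme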
Target sequence (Q4J6C6 whole entry, looked up): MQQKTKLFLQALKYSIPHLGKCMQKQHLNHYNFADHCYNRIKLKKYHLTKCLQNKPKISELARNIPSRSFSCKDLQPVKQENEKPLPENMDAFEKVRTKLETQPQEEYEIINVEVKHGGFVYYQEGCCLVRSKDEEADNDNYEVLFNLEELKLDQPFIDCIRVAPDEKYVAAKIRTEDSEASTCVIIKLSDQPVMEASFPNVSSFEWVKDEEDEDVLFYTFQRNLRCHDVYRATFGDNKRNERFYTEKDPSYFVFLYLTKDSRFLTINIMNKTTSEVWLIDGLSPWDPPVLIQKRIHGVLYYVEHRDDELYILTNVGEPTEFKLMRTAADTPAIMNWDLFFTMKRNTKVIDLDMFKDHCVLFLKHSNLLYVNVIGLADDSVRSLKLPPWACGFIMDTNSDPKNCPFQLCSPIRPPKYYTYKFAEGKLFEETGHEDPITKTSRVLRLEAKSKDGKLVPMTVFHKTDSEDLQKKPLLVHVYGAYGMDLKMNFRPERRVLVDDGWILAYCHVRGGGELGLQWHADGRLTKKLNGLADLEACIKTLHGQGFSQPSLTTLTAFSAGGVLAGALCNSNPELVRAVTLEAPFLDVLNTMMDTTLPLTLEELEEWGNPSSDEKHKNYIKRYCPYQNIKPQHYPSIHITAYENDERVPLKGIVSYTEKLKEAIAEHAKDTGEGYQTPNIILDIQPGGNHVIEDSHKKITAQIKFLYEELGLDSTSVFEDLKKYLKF
MC4R ag barr: agonists of human melanocortin 4 receptor (MC4R) beta-arrestin. P32245. U2OS MC4R beta-arrestin complementation, luminescence; percent of melanotan II response, DMSO zero. activation, % at 8.9 µM. actives 0.98% (n = 360,000). AID 540308;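 active = activation above a per-plate cutoff, the mean activation of sample wells on that plate plus 3 SD, cut at about 8% in these data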
HTR2A ag: mouse HTR2A agonism via beta-arrestin recruitment. CHO-K1 mHTR2A beta-arrestin complementation, luminescence; percent of 30 µM serotonin response. P35363. actives 0.66% (n = 360,000). activation, % at 7.6 µM;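 active = activation above a run cutoff, the mean activation of all tested compounds plus 3 SD, cut at about 14% in these data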;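 note: 0% = plate median of compound wells and 100% = 30 µM serotonin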
NTR1 ag: agonists of human neurotensin receptor NTR1. AID 493036. activation, % at 20 µM. NTR1-U2OS beta-arrestin-GFP spot imaging, agonist mode. actives 0.17% (n = 330,000). P30989;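 active = activation at or above 40% of the spot to cytoplasm intensity ratio, with at least 20 cells analyzed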;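 note: 0% = DMSO without peptide and 100% = 100 nM NTR1 peptide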
MC4R antag cAMP: antagonists of human melanocortin 4 receptor (MC4R) | P32245 | MC4R-expressing cells, MTII-stimulated cAMP, LANCE TR-FRET | inhibition, % at 6.5 µM | actives 0.48% (n = 360,000);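 active = inhibition above its plate's cutoff, the mean of tested wells on that plate plus 3 SD, cut at about 29% in these data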;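 note: 0% = Melanotan II alone and 100% = Melanotan II plus saturating MCL0020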
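Material: human MC4R-expressing U2OS cells. Probe or stimulus: Melanotan II challenge. Dosing: 6.5 µM single dose. Times: 30-min compound, 1-h challenge, 1-h detection, room temperature. Technique: TR-FRET with Eu-cAMP and labeled anti-cAMP, 671 nm. Replication: singlicate.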
Lipid droplet: hepatic lipid droplet formation modulation | AML12 mouse hepatocytes, oleate lipid droplets, BODIPY imaging | inhibition, % at 6.5 µM | actives 0.4% (n = 240,000);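 active = lipid droplet intensity inhibited by at least 50%, with more than 500 cells counted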
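Assay system: AML12 hepatocytes (mouse) / Also added: 100 µM oleic acid challenge / Times: overnight treatment with compound plus oleate / Detection: high-content imaging of BODIPY-stained droplets and DAPI nuclei / Evaluation: % inhibition of lipid droplet signal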
* = called active by the depositor; ? = inconclusive; / = not tested or not shown.

SMILES	PREPL inhibitor	MC4R ag barr	HTR2A ag	NTR1 ag	MC4R antag cAMP	Lipid droplet
O=[N+]([O-])c1ccc(C[n+]2cccc3c4ccccc4ccc32)cc1	25	0	0	-1	12	7
CC1(C)C[C@H]2C3=CCC4[C@@]5(C)CC[C@H](O[C@@H]6O[C@H](C(=O)O)[C@@H](O)[C@H](O)[C@H]6O)[C@@](C)(CO)C5CC[C@@]4(C)[C@]3(C)C[C@H](O)[C@@]2(CO)[C@@H](O)[C@@H]1O (some centres not stated)	8	0	-1	0	19	/
CCC(=O)NC(=S)Nc1cccc(Cl)c1N1CCCCC1	4	0	-1	50*	4	/
O=C(C1CCN(c2ccc(N3CCOCC3)nn2)CC1)N1CCN(c2ccc(F)cc2)CC1	65*	0	5	0	16	/
O=C(COC(=O)/C=C/c1ccccc1Cl)NC(=O)NCc1ccccc1	2	8.4*	3	1	-2	/
COc1nc(N=C(N)N)nc2ccc(C)cc12	16	/	/	0	/	-4
CCOc1cc(C2c3c(oc4ccccc4c3=O)C(=O)N2c2nccs2)ccc1O (configuration not stated)	15	9.5*	2	4	-4	0
O=C(/C=C/c1cccc(Cl)c1)c1ccc([N+](=O)[O-])o1	22	-4	-1	-1	34*	/
FC(F)(F)c1cc(CCN2CCNC[C@@H]2CC2CCCCC2)cc(C(F)(F)F)c1	18	8.7*	5	12	1	/
Cc1ccc(CNC(=O)c2ccc(N3CCC4(CC3)CC(c3ccccc3)=NO4)c([N+](=O)[O-])c2)cc1	11	0	-1	1	4	13
COc1cc2c(cc1OC)-c1cc(OCc3ccccc3Cl)nc(=O)n1CC2	-14	3	19*	3	-8	/
CCOC(=O)c1csc(N/N=C2\CCCc3ccccc32)n1	-12	-2	5	42*	-9	/
CCc1nn(CCCC(=O)NCc2ccccc2Br)c(=O)c2cc3occc3n12	-4	-1	10	12	7	-19
COC(=O)c1ccc2c(c1)C(C)(C)C(/C=C/c1ccc(OC)c(OC)c1OC)=[N+]2C	-468	-1	-1	38	9	/
Cc1ccccc1OCC(=O)Nc1ccc2c(c1)Cc1ccccc1-2	4	28*	0	6	7	/
Cc1ccccc1S(=O)(=O)N1[C@@H](c2ccc(Br)cc2)C(C(=O)O)=CC[C@H]1c1ccc(Cl)cc1	16	-1	22*	7	-3	/
Cc1cc2ccccn2c1C(=O)c1ccccc1F	2	1	-2	2	-1	0
CCc1cccc(NC(=O)COC(=O)c2c(C)nn(-c3ccccc3)c2C)c1	/	0	6	/	-1	/
COc1cccc(OCC(O)CN2CCN(c3ncccn3)CC2)c1 (configuration not stated)	-3	-2	5	6	10	36
O=C(c1ccc(Cl)cc1)c1cnc(Nc2ccccc2Cl)s1	-4	9.9*	-2	4	7	/
Cn1cc(C(=O)NCCN2CCN(c3cccc(Cl)c3)CC2)c2c3ccccc3n(C)c2c1=O	46*	2	-5	37	8	-6
[O-][N+](=Cc1ccccc1)CC1(O)CCCCC1	/	-1	-4	/	-4	/
CCCCc1cc(=O)oc2cc(C)cc(OCC(=O)Nc3cccnc3)c12	-4	8.7*	3	1	1	-1
COc1ccccc1/C=C/C(=C1/C(=O)N(c2ccccc2)N=C1C)c1ccc(C)cc1	5	-1	6	5	14	53*
Cc1ccc(S(=O)(=O)N2CCCC(C(=O)NCCc3ccc(S(N)(=O)=O)cc3)C2)cc1 (configuration not stated)	9	1	5	1	-8	-1
SMILES	PREPL inhibitor	MC4R ag barr	HTR2A ag	NTR1 ag	MC4R antag cAMP	Lipid droplet
CC(=O)c1ccccc1NC(=O)COC(=O)CCC1CCCC1	21	5	3	1	3	/
CN1CCc2nc3sc(C(=O)C45CC6CC(CC(C6)C4)C5)c(N)c3cc2C1	29	12*	4	2	0	/
CCOc1cccc(CN2CCCC(N3CCN(c4cccc(Cl)c4)CC3)C2)c1O (configuration not stated)	22	0	-5	1	2	-17
COc1ccc(S(=O)(=O)N(C)C[C@H]2OCc3cnnn3CCCC(=O)N([C@H](C)CO)C[C@@H]2C)cc1	/	0	1	/	5	/
Cc1cc(C)c(NC(=O)c2ccccc2CCc2ccccc2)c(C)c1	3	29*	-1	4	0	/
O=C(NCCc1nc2ccccc2[nH]1)c1ccc(Cl)c([N+](=O)[O-])c1	3	0	-6	0	12	-4
CS(=O)(=O)N(CC(=O)N1CCc2ccccc2C1)c1ccccc1F	-26	2	-5	0	12	/
N#CC1=C(N)C(C#N)(C#N)[C@H](c2ccoc2)[C@H]2CN(Cc3ccccc3)CC=C12	52*	-3	-4	-2	-18	-66
O=C(Nc1cc(C(F)(F)F)ccc1N1CCOCC1)c1ccccc1	8	2	1	2	6	2
COc1ccc(CNC(=O)C2CCN(S(=O)(=O)c3c(C)noc3/C=C/N(C)C)CC2)cc1	12	1	0	1	14	-4
COc1ccc(N2C(=O)[C@@H]3[C@H](C2=O)[C@H]2C=CC=NN2[C@@H]3C(=O)Nc2ccc(Cl)cc2)cc1	27	-2	1	1	29*	12
CCOC(=O)/C(=N\Nc1ccccc1Cl)N1CCN(C)CC1	20	-2	-4	-2	-4	6
Cc1c(C(=O)NCc2c(F)cc(F)cc2F)oc2ccc(S(=O)(=O)N3CCOCC3)cc12	1	0	5	0	10	-19
CCOc1ccc(CCNC(=O)c2cc3sccc3n2C)cc1OCC	10	1	0	2	5	101*
NS(=O)(=O)c1ccc(NC(=O)COC(=O)/C(=C/c2cccs2)c2cccs2)cc1	-78	5	-3	11	24	-2
Cc1ccccc1NC(=O)C(=O)c1cn(C)c2ccccc12	1	12*	4	0	-3	14
Cc1ccc(C(=O)OC2OC(=O)C(Cl)=C2N2CCOCC2)cc1 (configuration not stated)	43*	3	-1	-1	7	-9
COc1ccc(NC(=O)CCn2c(=S)[nH]c3ccccc3c2=O)cc1	10	8.6*	5	0	8	-15
COc1ccc(OCCNc2cc(Cl)ccc2[N+](=O)[O-])cc1	8	10*	9	0	13	?
COc1ccc(Cl)cc1CC=NNC(=O)c1cccc(C)c1O	/	-3	-5	/	-8	/
